In ChEMBL document CHEMBL1122046, “Quaternary heterocyclylamino beta-lactams: a generic alternative to the classical acylamino side chain” (1982):
In brackets after ≈: the same amount, converted by molar mass.

Legend:
[1] = test system: Salmonella; experiment: Inhibition zone diameter against aerobic organism Salmonella strain 826
[2] = test system: Klebsiella; experiment: Inhibition zone diameter against aerobic organism Klebsiella species strain 2921
[3] = test system: Serratia marcescens; experiment: Inhibition zone diameter against aerobic organism Serratia marcescenes strain 2855
[4] = test system: Staphylococcus aureus; experiment: Inhibition zone diameter against aerobic organism Staphylococcus aureus strain 2314
[5] = test system: Pseudomonas aeruginosa; experiment: Inhibition zone diameter against aerobic organism Pseudomonas aeruginosa strain 3350
[6] = test system: Streptococcus pyogenes; experiment: Inhibition zone diameter against aerobic organism Streptococcus pyogenes strain 2874
[7] = test system: Morganella morganii; experiment: Disk zone diameter (25 ug/disk) against aerobic organism Morganella morganii strain 2834
[8] = test system: Escherichia coli; experiment: MIC against aerobic organism Escherichia coli strain 2891; assay type: functional; settings: Escherichia coli; read-out: MIC
How it was run: (§1)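 Agar-dilution MIC in µg/mL against aerobic bacterial strains on tryptocase soy agar, with inoculum applied as spots. Most series used 10^5 cfu per spot, and a later series used 10^4 cfu per spot. In some tables, footnoted strains were instead tested on Mueller-Hinton or nutrient agar. β-Lactamase-producing strains are flagged.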

[9] = test system: Enterobacter cloacae; experiment: Minimum inhibitory concentration against aerobic organism Enterobacter cloacae 2646; assay type: functional
How it was run: as §1

[10] = test system: Klebsiella pneumoniae; experiment: Minimum inhibitory concentration against aerobic organism Klebsiella pneumoniae strain 2882; assay type: functional; settings: Klebsiella pneumoniae; read-out: MIC
How it was run: as §1

[11] = Minimum inhibitory concentration against aerobic organism Salmonella schottmuelleri strain 2837; assay type: functional; settings: Salmonella; read-out: MIC
How it was run: as §1

[12] = test system: Streptococcus pyogenes; experiment: Minimum inhibitory concentration against aerobic organism Streptococcus pyogenes strain 3124; assay type: functional
How it was run: as §1

[13] = test system: Staphylococcus aureus; experiment: Minimum inhibitory concentration against aerobic organism Staphylococcus aureus strain 2868; assay type: functional; settings: Staphylococcus aureus; read-out: MIC
How it was run: as §1

[14] = test system: Enterococcus faecalis; experiment: Minimum inhibitory concentration against aerobic organisms Streptococcus faecalis strain 2864; assay type: functional
How it was run: as §1

[15] = test system: Shigella sp.; experiment: (§2) Minimum inhibitory concentration against aerobic organism Shigella species strain 2880; assay type: functional
How it was run: as §1

[16] = test system: Klebsiella aerogenes; experiment: Minimum inhibitory concentration against aerobic organism Enterobacter aerogenes strain 2906; assay type: functional; settings: Klebsiella aerogenes; read-out: MIC
How it was run: as §1

[17] = test system: Enterobacter cloacae; experiment: Minimum inhibitory concentration against aerobic organism Enterobacter cloacae strain 2646; assay type: functional; settings: Enterobacter cloacae; read-out: MIC
How it was run: as §1

[18] = test system: Pseudomonas aeruginosa; experiment: Minimum inhibitory concentration against aerobic organism Pseudomonas aeruginosa strain 2835; assay type: functional
How it was run: as §1

[19] = test system: Proteus mirabilis; experiment: Minimum inhibitory concentration against aerobic organism Proteus mirabilis strain 2830; assay type: functional; settings: Proteus mirabilis; read-out: MIC
How it was run: as §1

[20] = test system: Proteus vulgaris; experiment: Minimum inhibitory concentration against aerobic organism Proteus vulgaris strain 2829; assay type: functional; settings: Proteus vulgaris; read-out: MIC
How it was run: as §1

[21] = test system: Serratia marcescens; experiment: Minimum inhibitory concentration against aerobic organism Serratia marcescens strain 2852; assay type: functional; settings: Serratia marcescens; read-out: MIC
How it was run: as §1

[22] = test system: Enterococcus faecalis; experiment: Minimum inhibitory concentration against aerobic organism Streptococcus faecalis strain 2864; assay type: functional
How it was run: as §1

[23] = test system: Shigella; experiment: as §2; assay type: functional; settings: Shigella; read-out: MIC
How it was run: as §1

[24] = test system: Morganella morganii; experiment: Minimum inhibitory concentration against aerobic organism Morganella morganii strain 2833
[25] = Minimum inhibitory concentration against aerobic organism Salmonella schottmuelleri 2837; assay type: functional
How it was run: as §1

[26] = test system: Klebsiella aerogenes; experiment: Minimum inhibitory concentration against aerobic organism Enterobacter aerogenes strain 2828; assay type: functional
How it was run: as §1

[27] = test system: Klebsiella pneumoniae; experiment: Minimum inhibitory concentration against aerobic organism Klebsiella pneumoniae strain 4005; assay type: functional
How it was run: as §1

[28] = test system: Morganella morganii; experiment: Minimum inhibitory concentration against aerobic organism Morganella morganii strain 2833; assay type: functional; settings: Morganella morganii; read-out: MIC
How it was run: as §1

[29] = test system: Staphylococcus aureus; experiment: Minimum inhibitory concentration against aerobic organism Staphylococcus aureus strain 2865; assay type: functional
How it was run: as §1

[30] = test system: Salmonella; experiment: Minimum inhibitory concentration against aerobic organism Salmonella strain 3860
[31] = test system: Enterococcus faecalis; experiment: Minimum inhibitory concentration against aerobic organism Streptococcus faecalis strain 2864
[32] = Streptococcus pyogenes, read-out: MIC

Work on C[C@@H](O)[C@H]1C(=O)N2C(C(=O)O)=C(SCCNC=N)C[C@H]12 [IMIPENEM ANHYDROUS] yielded a zone diameter [1] of 29.5 mm, a zone diameter [2] of 26.5 mm and a zone diameter [3] of 24.5 mm. For the same molecule, the zone diameter [4] was 42 mm, the zone diameter [5] was 31 mm and the zone diameter [6] was 43 mm. It also gave a zone diameter [7] of 27 mm.
Work on CC1(C)S[C@@H]2[C@H](NC(=O)[C@H](N)c3ccccc3)C(=O)N2[C@H]1C(=O)O [AMPICILLIN] yielded an MIC [8] greater than 100 mg/L, an MIC [9] greater than 100 mg/L and an MIC [10] of 50 mg/L (≈ 143 µM). For the same molecule, the MIC [11] was 1.56 mg/L (≈ 4.46 µM), the MIC [12] was less than 0.09 mg/L and the MIC [13] was 25 mg/L (≈ 71.5 µM). For the same molecule, the MIC [14] was 6.25 mg/L (≈ 17.9 µM) and the MIC [15] was 6.25 mg/L (≈ 17.9 µM).
With CC(O)[C@H]1C(=O)N2C(C(=O)[O-])=C(SCCNc3cc[n+](Cc4ccccc4)cc3)C[C@H]12 (stereo partly specified) the zone diameter [1] was 26 mm, the zone diameter [2] was 24 mm and the zone diameter [3] was 25 mm. For the same molecule, the zone diameter [4] was 36 mm, the zone diameter [5] was 11.2 mm and the zone diameter [6] was 35.2 mm. It also gave a zone diameter [7] of 26.5 mm.
In the case of CCOC(=O)C[n+]1ccc(N[C@@H]2C(=O)N3C(C(=O)[O-])=C(CSc4nnnn4C)CS[C@H]23)cc1, the MIC [8] is reported as 2 mg/L (≈ 4.07 µM), the MIC [16] is reported as 32 mg/L (≈ 65.1 µM) and the MIC [17] is reported as 16 mg/L (≈ 32.5 µM). It also gave an MIC [10] of 4 mg/L (≈ 8.14 µM), an MIC [18] greater than 128 mg/L and an MIC [19] of 128 mg/L (≈ 260 µM). For the same molecule, the MIC [20] was less than 0.5 mg/L, the MIC [11] was 2 mg/L (≈ 4.07 µM) and the MIC [21] was greater than 128 mg/L. It also gave an MIC [12, 32] of less than 0.5 mg/L, an MIC [13] of 16 mg/L (≈ 32.5 µM) and an MIC [22] greater than 128 mg/L. It also gave an MIC [23] of less than 0.5 mg/L and an MIC [24] greater than 128 mg/L.
With CC(=O)NCCSC1=C(C(=O)O)N2C(=O)[C@H](C(C)O)[C@H]2C1 (stereo partly specified) the zone diameter [1] was 30.5 mm, the zone diameter [2] was 28 mm and the zone diameter [3] was 28 mm. For the same molecule, the zone diameter [4] was 39 mm, the zone diameter [5] was 10 mm and the zone diameter [6] was 37 mm. For the same molecule, the zone diameter [7] was 28.5 mm.
In the case of CC1(C)S[C@@H]2[C@H](NC(=O)Cc3ccccc3)C(=O)N2[C@H]1C(=O)O [PENICILLIN G], the MIC [8] is reported as greater than 100 mg/L, the MIC [9] is reported as greater than 100 mg/L and the MIC [10] is reported as 25 mg/L (≈ 74.8 µM). It also gave an MIC [25] of 3.12 mg/L (≈ 9.33 µM), an MIC [12, 32] of less than 0.39 mg/L and an MIC [13] of 12.5 mg/L (≈ 37.4 µM). The MIC [14] was 1.56 mg/L (≈ 4.67 µM) and the MIC [15] was 6.25 mg/L (≈ 18.7 µM).
With Cc1nnc(SCC2=C(C(=O)[O-])N3C(=O)[C@@H](Nc4cc[n+](Cc5ccccc5)cc4)[C@H]3SC2)s1 the MIC [8] was less than 0.06 mg/L, the MIC [26] was 16 mg/L (≈ 31.3 µM) and the MIC [17] was 0.125 mg/L (≈ 0.244 µM). For the same molecule, the MIC [27] was 16 mg/L (≈ 31.3 µM), the MIC [28] was 128 mg/L (≈ 250 µM) and the MIC [18] was greater than 128 mg/L. It also gave an MIC [19] of 128 mg/L (≈ 250 µM), an MIC [20] of 0.25 mg/L (≈ 0.489 µM) and an MIC [29] of 0.25 mg/L (≈ 0.489 µM). The MIC [13] was 2 mg/L (≈ 3.91 µM), the MIC [22] was 64 mg/L (≈ 125 µM) and the MIC [30] was 0.125 mg/L (≈ 0.244 µM).
Molecule C[n+]1ccc(NC2C(=O)N3C2SC(C)(C)[C@@H]3C(=O)[O-])cc1 (stereo partly specified) has an MIC [8] of 50 mg/L (≈ 163 µM), an MIC [17] greater than 100 mg/L and an MIC [10] of 100 mg/L (≈ 325 µM). It also gave an MIC [11] of 0.78 mg/L (≈ 2.54 µM), an MIC [12, 32] of 1.56 mg/L (≈ 5.08 µM) and an MIC [13] greater than 100 mg/L. For the same molecule, the MIC [23] was 12.5 mg/L (≈ 40.7 µM) and the MIC [31] was greater than 100 mg/L.
